Converted amounts (≈) assume the structure as drawn. Blank lines part the entries; values can stand above or below the compound they belong to.
Columns and labels:
[1] = In vitro stability with human liver S9 incubation with or without NADPH; type: in vitro ADME; settings: for Parent compound remaining after the reaction / Level of the corresponding acid metabolite: human hepatic S9, 60 min; for Parent compound remaining after the reaction: with or without NADPH; for Level of the corresponding acid metabolite: metabolites 15 and 27, respectively
[2] = Chemical stability; type: physicochemical; settings: 40 mM NaOH; 22 °C
Method in brief: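 The test compound was incubated in alkaline solution (40 mM NaOH) at 22 °C. Hydrolysis was followed over time as conversion to the corresponding phenol.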

[3] = target: T1, human sEH (Homo sapiens, UniProt P34913); assay: Inhibition of human sEH, kinetic fluorescent assay; type: biochemical; settings: for Fold better inhibitory activity against sEH: salicylic acids vs benzoic acids 14 and 15, respectively
T1 sequence (P34913 1-555): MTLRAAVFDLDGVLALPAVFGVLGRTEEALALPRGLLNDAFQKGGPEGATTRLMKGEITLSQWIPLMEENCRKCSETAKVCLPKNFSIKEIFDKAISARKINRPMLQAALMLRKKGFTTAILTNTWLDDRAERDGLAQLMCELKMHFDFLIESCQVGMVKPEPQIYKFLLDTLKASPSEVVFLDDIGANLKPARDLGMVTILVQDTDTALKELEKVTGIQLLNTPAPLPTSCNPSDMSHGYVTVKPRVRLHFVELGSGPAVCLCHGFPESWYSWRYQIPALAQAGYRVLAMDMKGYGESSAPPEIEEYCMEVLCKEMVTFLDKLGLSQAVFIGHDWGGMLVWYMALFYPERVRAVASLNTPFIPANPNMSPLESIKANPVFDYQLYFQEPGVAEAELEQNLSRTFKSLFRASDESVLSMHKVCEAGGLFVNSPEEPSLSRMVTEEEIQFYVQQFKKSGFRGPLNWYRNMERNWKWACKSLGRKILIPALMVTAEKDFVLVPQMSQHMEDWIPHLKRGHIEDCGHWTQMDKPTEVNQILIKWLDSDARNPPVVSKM

[4] = Octanol/buffer partition, experimental logP; type: physicochemical; settings: for Concentration in buffer: 0.1 M sodium phosphate buffer (pH 7.4) vs buffer saturated 1-octanol; for Concentration in octanol: buffer saturated 1-octanol vs 0.1 M sodium phosphate buffer (pH 7.4)
[5] = Blood levels after oral administration to dog; type: in vivo; settings: oral gavage 0.3 mg/kg in tri-olein rich oil
Method in brief: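 Dogs received the test compound as a single oral gavage dose of 0.3 mg/kg in tri-olein rich oil. Blood concentrations were followed over time to give concentration–time profiles.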

[6] = target: T2, COX-1 (Ovis aries, UniProt P05979); assay: COX-1 fluorescent inhibitor screening assay kit; type: biochemical; settings: at 10 μM
T2 sequence (P05979 25-600): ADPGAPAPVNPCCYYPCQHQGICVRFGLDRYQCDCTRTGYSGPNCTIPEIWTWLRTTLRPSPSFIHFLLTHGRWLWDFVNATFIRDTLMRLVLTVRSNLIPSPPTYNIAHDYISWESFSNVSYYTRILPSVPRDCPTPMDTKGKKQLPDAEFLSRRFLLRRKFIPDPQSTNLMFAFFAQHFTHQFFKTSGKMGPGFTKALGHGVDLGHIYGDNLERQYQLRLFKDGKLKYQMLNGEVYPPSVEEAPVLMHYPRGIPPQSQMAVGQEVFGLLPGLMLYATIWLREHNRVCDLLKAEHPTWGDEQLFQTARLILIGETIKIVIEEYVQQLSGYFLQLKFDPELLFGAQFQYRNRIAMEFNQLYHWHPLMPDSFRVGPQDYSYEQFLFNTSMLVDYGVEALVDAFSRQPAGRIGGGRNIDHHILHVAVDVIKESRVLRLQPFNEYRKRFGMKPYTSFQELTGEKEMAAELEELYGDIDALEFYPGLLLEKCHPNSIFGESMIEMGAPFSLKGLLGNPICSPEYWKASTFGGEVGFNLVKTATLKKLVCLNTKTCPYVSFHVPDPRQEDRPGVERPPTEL

[7] = target: T3, COX-2 (Homo sapiens, UniProt P35354); assay: COX-2 fluorescent inhibitor screening assay kit; type: biochemical; settings: at 10 μM
T3 sequence (P35354 18-604): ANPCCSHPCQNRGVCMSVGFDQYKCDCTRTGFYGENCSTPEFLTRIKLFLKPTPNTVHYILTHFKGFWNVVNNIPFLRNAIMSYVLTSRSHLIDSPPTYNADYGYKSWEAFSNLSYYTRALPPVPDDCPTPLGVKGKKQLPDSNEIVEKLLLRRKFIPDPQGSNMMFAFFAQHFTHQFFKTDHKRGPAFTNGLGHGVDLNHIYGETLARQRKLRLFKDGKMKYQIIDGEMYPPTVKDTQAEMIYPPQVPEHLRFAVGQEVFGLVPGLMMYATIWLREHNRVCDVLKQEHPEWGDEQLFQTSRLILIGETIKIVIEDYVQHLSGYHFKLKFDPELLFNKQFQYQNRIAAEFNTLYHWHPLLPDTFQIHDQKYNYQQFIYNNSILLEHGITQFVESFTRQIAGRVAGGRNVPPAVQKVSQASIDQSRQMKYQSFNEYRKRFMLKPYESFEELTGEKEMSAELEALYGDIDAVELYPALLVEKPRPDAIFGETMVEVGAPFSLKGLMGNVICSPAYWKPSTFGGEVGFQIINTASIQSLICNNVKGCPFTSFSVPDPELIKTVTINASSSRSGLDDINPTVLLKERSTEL

[8] = Solubility in water; type: physicochemical
[9] = target: T1, human sEH; settings: statement in words; cited from earlier work

Compound: COC(=O)c1cc(NC(=O)NC23CC4CC(CC(C4)C2)C3)ccc1O [Compound 26]
- Fold increase in metabolic stability ([1]; human liver S9, compared to 12): 10 fold

Compound: O=C(Nc1ccc(O)c(C(=O)O)c1)NC12CC3CC(CC(C3)C1)C2 [Compound 25]
- Fold better inhibitory activity against sEH [3]: 3 fold

Compound: O=C(Nc1ccccc1O)NC12CC3CC(CC(C3)C1)C2 [Compound 2]
- Fold reduction of inhibitory potency against human sEH ([3]; ortho hydroxy vs non-functionalized compound 1 / meta, para isomers): roughly 10 fold

Compound: O=C(Nc1ccc(C(=O)O)c(O)c1)NC12CC3CC(CC(C3)C1)C2 [Compound 27]
- Blood concentration [5]: no 27 was detected
- Fold more soluble in water ([8]; compared to 17 (so in the source)): 20 fold
- Fold better inhibitory activity against sEH [3]: 20 fold
- Concentration in buffer [4]: 39 µM
- Concentration in octanol [4]: 1641 µM

Compound: O=C(Nc1cccc(C(=O)N2CCC(N3CCOCC3)CC2)c1)NC12CC3CC(CC(C3)C1)C2 [Compound 17]
- solubility ([8]; sodium phosphate buffer, pH 7.4): 10000 µg/mL (≈ 21.4 mM)
- Concentration in octanol [4]: 2720 µM

Compound: O=C(NC12CC3CC(CC(C3)C1)C2)NC12CC3CC(CC(C3)C1)C2 [N,N′-bisadamantyl urea]
- Inhibition towards sEH [9]: strong inhibition

Continued, in another order:

- Hydrolysis to the corresponding phenol 4 ([1]; human hepatic S9, in an hour): hydrolyzed completely
- Time to complete conversion to the corresponding phenol 4 [2]: less than 15 min
Compound: CC(=O)Oc1ccc(NC(=O)NC23CC4CC(CC(C4)C2)C3)cc1 [Compound 10]

- Parent compound remaining after the reaction [1]: ≥ 90%
- Level of the corresponding acid metabolite [1]: below the limit of detection
- Concentration in buffer [4]: <0.3 µM
- Concentration in octanol [4]: 2445 µM
Compound: COC(=O)c1ccc(NC(=O)NC23CC4CC(CC(C4)C2)C3)cc1 [Compound 13]

- Parent compound remaining after the reaction [1]: 30%
- Time to complete conversion to the corresponding phenol 4 [2]: less than 15 min
Compound: O=C(Nc1ccc(OC(=O)c2ccccc2)cc1)NC12CC3CC(CC(C3)C1)C2 [Compound 11]

- Fold less active towards sEH ([3]; vs un-substituted phenyl 1 or the corresponding ester 13): 83 fold
Compound: O=C(Nc1ccc(C(=O)O)cc1)NC12CC3CC(CC(C3)C1)C2 [Compound 15]

- Inhibition of COX-1 [6]: not able to show any inhibition
- Parent compound remaining after the reaction [1]: ≥ 90%
- Level of the corresponding acid metabolite [1]: below the limit of detection
- IC50 [3]: ~3 nM
- Concentration in buffer [4]: <0.3 µM
- Concentration in octanol [4]: 3886 µM
- Inhibition of COX-2 [7]: not able to show any inhibition
Compound: COC(=O)c1ccc(NC(=O)NC23CC4CC(CC(C4)C2)C3)cc1O [Compound 28]
- Blood concentration [5]: higher than that of the classical sEH inhibitor AUDA

Reference: publication PMC2900318 (Bioorganic & medicinal chemistry letters, 2009)
